Source: PubChem BioAssay (several laboratories)
KCNQ1 act = human KCNQ1 channel potentiation or activation | P51787 | CHO-K1 KCNQ1, thallium flux FluxOR fluorescence; hits give high values | 0.35% of 310,000 active | B-score at 10 µM | AID 2648;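 active = fluorescence ratio B-score, a plate-corrected score, at least three library SD, with initial intensity B-score within 5 SD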
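Assay system: CHO-K1 cells stably expressing KCNQ1; Medium: assay buffer with matched DMSO; Also added: K+/Tl+ depolarizing stimulus; Dosing: single dose; Timing: dye 90 min, compound 20 min, room temperature; Measured by: kinetic FluxOR thallium fluorescence, 10-s 1-Hz baseline, 110-s post-stimulus read; Read-out: peak-minus-minimum fluorescence over initial fluorescence, negative-control normalized, B-scored.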
KCNK9 inh = blocks the human KCNK9 two-pore domain potassium channel; AID 488922; B-score at 10 µM; Q9NPC2; 1.2% of 310,000 active; HEK293 KCNK9, FluxOR thallium flux fluorescence; hits give low values;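 active = ratio B-score over 3 SD below the library mean, with starting fluorescence within 5 SD of its mean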;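 also: negative B-score means less thallium flux so channel inhibition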
KCNK3 block = human KCNK3 channel inhibition, primary screen. O14649. CHO-KCNK3 thallium flux, FluxOR fluorescence; hits give low values. B-score at 10 µM. 0.84% of 340,000 active. AID 602410;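 active = B-score under library mean minus 4 SD, starting fluorescence ratio at most library mean plus 5 SD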;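 also: more negative B-score means stronger inhibition of thallium flux through KCNK3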
Cl transport mod = modulators of human KCC2 chloride dependent transport; Q9H2X9; KCC2 cells, thallium flux FluoZin-2 fluorescence; B-score of Tl+ flux slope (higher = more flux/activation; lower = inhibition) at 10 µM; 2.2% of 190,000 active; AID 1456;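 active = thallium flux slope and its plate-corrected score both differing from the plate sample mean at a set confidence after two filtering rounds, in either direction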;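 also: slope of fluorescence scaled to starting intensity during 10 to 20 s after thallium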
KCNQ1 block = inhibitors of human KCNQ1 potassium channel; AID 2642; P51787; B-score at 10 µM; CHO-K1 KCNQ1, FluxOR thallium flux fluorescence; hits give high values; 1.3% of 310,000 active;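 active = compounds whose thallium flux B-score, printed positive for inhibition, exceeds three library SD while starting fluorescence stays within three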;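 also: channel opened by potassium depolarization with thallium stimulus after 20 min compound exposure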
hERG rescue = hERG (human) protection from proarrhythmic block | CHO-hERG, FluxOR thallium flux, dofetilide IC70 present | activation (rescue from dofetilide block), less the hit threshold, % at 10 µM | 0.51% of 310,000 active;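 active = activation above the mean of controls blocked by dofetilide plus 5 SD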;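 also: thallium influx through hERG after potassium depolarization seen as dye fluorescence rise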
Numbers without * were called inactive. Compounds with a hit are over-represented: about 4.1% of the library has one in this group of screens.

CCOc1ccccc1N=NC1C(=O)N(C(N)=S)N=C1C (stereo not given) was read as KCNQ1 act inactive, KCNK9 inh inactive, KCNK3 block inactive, KCNQ1 block inactive and hERG rescue -6.0.
CC(=O)NCc1ccc(S(=O)(=O)N2CCN(S(=O)(=O)c3ccc4ccccc4c3)CC2)cc1 was read as KCNK3 block inactive.
Screening CCC(=O)NNc1ncnc2c1cnn2-c1ccccc1 returned KCNQ1 act inactive, KCNK9 inh inactive, KCNK3 block inactive, Cl transport mod 0.251, KCNQ1 block inactive and hERG rescue -2.2.
For Nn1c(SCC(=O)Nc2ccc(F)cc2)nnc1C1CCCCC1 the results were KCNQ1 act inactive, KCNK9 inh inactive, KCNK3 block inactive, Cl transport mod 1.32, KCNQ1 block inactive and hERG rescue 4.9*.
For N=c1oc2cc(O)ccc2cc1C(=O)Nc1ccc(Cl)cc1 the results were KCNQ1 act inactive, KCNK9 inh inactive, KCNK3 block inactive, KCNQ1 block 6* and hERG rescue -7.0.
Screening CCN(C(=O)COC(=O)CNC(=O)c1sc2ccccc2c1Cl)C1CCCCC1 returned KCNQ1 act inactive, KCNK9 inh inactive, KCNK3 block inactive, KCNQ1 block inactive and hERG rescue -8.0.
Cc1nnc(SCC(=O)Nc2ccc(S(=O)(=O)N3CCCC3)cc2)n1N was read as KCNQ1 act inactive, KCNK9 inh inactive, KCNK3 block inactive, Cl transport mod 0.000332, KCNQ1 block inactive and hERG rescue 35.5*.
Cc1ccc(C(=O)N2CCN(Cc3ccccc3)CC2)cc1S(=O)(=O)N1CCOCC1 was read as KCNK3 block inactive.
For O=C(COC(=O)COc1ccccc1F)NCCc1ccc(F)cc1 the results were KCNK3 block inactive.
`COC(=O)c1cc(NC(=O)c2cccc(C(F)(F)F)c2)c(=O)oc1C/C=N/OCc1cccc(Cl)c1Cl` gave KCNQ1 act inactive, KCNK9 inh inactive, KCNK3 block -11.1*, Cl transport mod -0.887, KCNQ1 block inactive and hERG rescue -12.4.
For CCOc1ccc(C(=O)Nc2cc(C)on2)cc1OCC the results were KCNQ1 act inactive, KCNK9 inh inactive, KCNK3 block inactive, Cl transport mod -1.06, KCNQ1 block inactive and hERG rescue 4.9*.
Screening O=C1Nc2ccc(Cl)cc2[C@@](C#CC2CC2)(C(F)(F)F)O1 returned KCNQ1 act inactive, KCNK9 inh -8.66*, Cl transport mod -1.54, KCNQ1 block inactive and hERG rescue -7.7.
For CCCN(CC(=O)Nc1cc(Cl)ccc1Cl)C(=O)/C=C/c1cc(OC)ccc1OC the results were KCNK3 block -8.72*.
For COc1ccc(/C=N\NC(=S)SCN2C(=O)C3CCC(C)(C2=O)C3(C)C)cc1 (stereo not given) the results were KCNQ1 act 16*, KCNK9 inh inactive, KCNK3 block inactive, Cl transport mod 14*, KCNQ1 block inactive and hERG rescue -0.4.
CCC(NC(=S)NC1CCCCC1)c1ccc(C(C)C)cc1 (stereo not given) was read as KCNQ1 act inactive, KCNK9 inh inactive, KCNK3 block inactive, KCNQ1 block 10* and hERG rescue -9.3.
`Cc1ccc2c(c1)N(CC(=O)NCCCN1CCOCC1)C(=O)c1cccnc1O2` gave KCNQ1 act inactive, KCNK9 inh inactive, KCNK3 block inactive, KCNQ1 block inactive and hERG rescue -5.2.
CC(=O)Nc1cccc(C(=O)Nc2ccccc2N2CCOCC2)c1 was read as KCNQ1 act inactive, KCNK9 inh inactive, KCNK3 block inactive, Cl transport mod -0.208, KCNQ1 block inactive and hERG rescue -11.9.
